From ChEMBL document CHEMBL5705901, “Exploiting selective BCL-2 family inhibitors to dissect cell survival dependencies and define improved strategies for cancer therapy” (Sci Transl Med, 2015)

Key:
[1] = Toxicity in iv dosed SCID mouse assessed as tolerance; type: organism-based; conditions: in vivo
NCI-H1650 [2] = assay: Antitumor activity against human NCI-H1650 cells xenografted in SCID-bg mouse assessed as maximum tumor growth inhibition at 7.5 mg/kg, iv administered as single dose relative to control; type: functional; conditions: read-out: TGI
Summary of the method: (§1)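 NCI-H1650 NSCLC xenografts, ten mice per group. Arms: vehicle; docetaxel iv once at 7.5 mg/kg; oral agent daily for 14 days at 25 mg/kg; and the two combined. TGImax = 100(1 − Tv/Cv) from mean volumes. TGD = 100(T/C − 1) from median times to reach 1 cm3.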

OVCAR-5 [3] = assay: Antitumor activity against human OVCAR-5 xenografted in iv dosed SCID mouse assessed as tumor growth delay relative to control; type: functional
Summary of the method: (§2)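 Tumor volume-based endpoints. TGD = 100(T/C − 1), where T and C are the median times for the treated and control groups to reach 1 cm3. Groups were five mice for NCI-H747 and OVCAR-5 and eight for NCI-H358. Docetaxel was given intravenously and the test agent orally.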

[4] = Toxicity in Sprague-Dawley rat assessed as inhibition of granulopoiesis by measuring reduction in neutrophil count at 5 mg/kg, iv administered once and measured on day 6 by microscopic analysis relative to control; type: organism-based; parameters: scale not given: the % may be the effect or the level left; conditions: in vivo, 144 h, time 6 day
Summary of the method: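 Male Sprague-Dawley rats, n = 10 per group: docetaxel 5 mg/kg i.v. once, or oral inhibitor daily for 5 days (30, 50 or 7 mg/kg depending on agent), alone or combined with docetaxel, against vehicles. Total neutrophil and platelet counts in blood collected on day 6; Tukey-Kramer test versus vehicle.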

EBC-1 [5] = assay: Antitumor activity against human EBC-1 cells xenografted in iv dosed SCID-bg mouse assessed as tumor growth delay relative to control; type: functional
A549 [6] = assay: Antitumor activity against 3 times passaged human A549 cells xenografted in iv dosed SCID mouse assessed as tumor growth delay relative to control; type: functional
MDA-MB-231 [7] = assay: Antitumor activity against LC3 positive human MDA-MB-231 cells xenografted in SCID mouse assessed as tumor growth delay at 7.5 mg/kg, iv administered as single dose relative to control; type: functional
Summary of the method: (§3)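 MDA-MB-231 LC3 metastatic breast cancer xenograft, 10 mice per group, with a vehicle control. Dosing: oral agent 25 mg/kg daily for 14 days; docetaxel 7.5 mg/kg iv once; combination gives both regimens. Mean tumor volumes tracked. TGImax = 100(1 − Tv/Cv) from mean treated vs control volumes. TGD = 100(T/C − 1) from median times to reach 1 cm3.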

EBC-1 [8] = assay: Antitumor activity against human EBC-1 cells xenografted in iv dosed SCID-bg mouse assessed as maximum tumor growth inhibition relative to control; type: functional
NCI-H747 [9] = assay: Antitumor activity against human NCI-H747 cells xenografted in iv dosed SCID-bg mouse assessed as maximum tumor growth inhibition relative to control; type: functional
MDA-MB-231 [10] = assay: Antitumor activity against LC3 positive human MDA-MB-231 cells xenografted in SCID mouse assessed as maximum tumor growth inhibition at 7.5 mg/kg, iv administered as single dose relative to control; type: functional; conditions: read-out: TGI; summary of the method: as §3
[11] = Toxicity in iv dosed SCID mouse assessed as body weight loss relative to control; type: organism-based; conditions: in vivo
[12] = Toxicity in iv dosed SCID-bg mouse assessed as tolerance; type: organism-based; conditions: in vivo
NCI-H358 [13] = assay: Antitumor activity against human NCI-H358 cells xenografted in iv dosed SCID mouse assessed as tumor growth delay relative to control; type: functional; summary of the method: as §2
[14] = Toxicity in iv dosed SCID-bg mouse assessed as body weight loss relative to control; type: organism-based; conditions: in vivo
A549 [15] = assay: Antitumor activity against 3 times passaged human A549 cells xenografted in iv dosed SCID mouse assessed as maximum tumor growth inhibition relative to control; type: functional
OVCAR-5 [16] = assay: Antitumor activity against human OVCAR-5 xenografted in iv dosed SCID mouse assessed as maximum tumor growth inhibition relative to control; type: functional
NCI-H1650 [17] = assay: Antitumor activity against human NCI-H1650 cells xenografted in SCID-bg mouse assessed as tumor growth delay at 7.5 mg/kg, iv administered as single dose relative to control; type: functional; summary of the method: as §1
NCI-H747 [18] = assay: Antitumor activity against human NCI-H747 cells xenografted in iv dosed SCID-bg mouse assessed as tumor growth delay relative to control; type: functional; summary of the method: as §2
NCI-H358 [19] = assay: Antitumor activity against human NCI-H358 cells xenografted in iv dosed SCID mouse assessed as maximum tumor growth inhibition relative to control; type: functional

SMILES: CC(=O)O[C@@]12CO[C@@H]1C[C@H](O)[C@@]1(C)C(=O)[C@H](O)C3=C(C)[C@@H](OC(=O)[C@H](O)[C@@H](NC(=O)OC(C)(C)C)c4ccccc4)C[C@@](O)([C@@H](OC(=O)c4ccccc4)[C@H]21)C3(C)C [DOCETAXEL ANHYDROUS]
- Activity [1]: Non-Toxic
- inhibition in vivo at 7.5 mg/kg (NCI-H1650 [2]): 82%
- Activity (OVCAR-5 [3]): 54%
- Activity [4]: 61%
- Activity (EBC-1 [5]): 44%
- Activity (A549 [6]): 108%
- Activity (MDA-MB-231 [7]): 82%
- TGI (EBC-1 [8]): 76%
- TGI (NCI-H747 [9]): 52%
- inhibition in vivo at 7.5 mg/kg (MDA-MB-231 [10]): 73%
- Activity [11]: < 9%
- Activity [12]: Non-Toxic
- Activity (NCI-H358 [13]): 47%
- Activity [14]: < 9%
- TGI (A549 [15]): 71%
- TGI (OVCAR-5 [16]): 39%
- Activity (NCI-H1650 [17]): 52%
- Activity (NCI-H747 [18]): 113%
- TGI (NCI-H358 [19]): 58%
